Redox H2O2 prof – compounds producing H2O2 with reducing agent – biochemical, NIH compound library profiling, artefact control for MLSCN library redox annotation, primary screen | activation, % at 10 µM | AID 878, 2007 | DTT-dependent redox cycling H2O2, phenol red/HRP absorbance; 100% = 100 µM peroxide control, 0% = buffer | 200,000 tested, 0.03% active;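 active means activation of at least 50% relative to the plate's high and low controls in the primary single-dose screen; inactive means activation below 50%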;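 further: compound incubated with DTT at 0.8 mM final as the reducing agent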
Dynein cargo inh – inhibitors of GR-EGFP nuclear translocation, primary screen, dynein cargo transport inhibitor project, imaging, high-content, 3617.4 mouse cells; test concentration mostly 20 µM; stimulated with dexamethasone, 1 µM; active compounds read low; z-score, hits read low; 220,000 tested, 0.47% active; AID 1381, 2008;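 active means plate z-score of nuclear minus cytoplasmic receptor signal below a set negative limit, without overly bright fluorescence or cell loss, cut at about -3.5 in these data, passing the limit was not always enough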;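 further: z-score of nuclear minus cytoplasmic ring GR-EGFP intensity difference per well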
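Also added – dexamethasone, 1.0 µM final · Buffer or medium – tet-free, stripped-serum medium · Schedule – induction 48 h, compound 1 h, agonist 30 min · Detection – formaldehyde fixation, Hoechst nuclear stain, 10x automated fluorescence imaging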
Autophagy mod – autophagy modulators in MEF cells, primary screen, imaging, high-content, MEF GFP-LC3. 190,000 tested, 0.98% active. MEF GFP-LC3 puncta imaging; test concentration mostly 10 µM. AID 463193, 2010. calls only at 10 µM (by protocol);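 active means percentage of spot-positive cells more than 3 SD above its plate mean, without a fluorescence outlier flag or 80% toxicity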;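 further: spot-positive cell cutoff set from DMSO-treated cells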
KCC2 mod – KCC2 cotransporter modulators, thallium flux, primary screen, cell-based, HEK293 KCC2, FluoZin-2 fluorescence, MLSMR | KCC2 cells, thallium flux FluoZin-2 fluorescence | Solute carrier family 12 member 5 (Homo sapiens), Q9H2X9 | B-score of Tl+ flux slope (higher = more flux/activation; lower = inhibition) at 10 µM | 190,000 tested, 2.2% active;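 active means thallium flux slope and its plate-corrected score both differing from the plate sample mean at a set confidence after two filtering rounds, in either direction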;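 further: slope of fluorescence scaled to starting intensity during 10 to 20 s after thallium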
Target sequence (Q9H2X9 whole entry, looked up): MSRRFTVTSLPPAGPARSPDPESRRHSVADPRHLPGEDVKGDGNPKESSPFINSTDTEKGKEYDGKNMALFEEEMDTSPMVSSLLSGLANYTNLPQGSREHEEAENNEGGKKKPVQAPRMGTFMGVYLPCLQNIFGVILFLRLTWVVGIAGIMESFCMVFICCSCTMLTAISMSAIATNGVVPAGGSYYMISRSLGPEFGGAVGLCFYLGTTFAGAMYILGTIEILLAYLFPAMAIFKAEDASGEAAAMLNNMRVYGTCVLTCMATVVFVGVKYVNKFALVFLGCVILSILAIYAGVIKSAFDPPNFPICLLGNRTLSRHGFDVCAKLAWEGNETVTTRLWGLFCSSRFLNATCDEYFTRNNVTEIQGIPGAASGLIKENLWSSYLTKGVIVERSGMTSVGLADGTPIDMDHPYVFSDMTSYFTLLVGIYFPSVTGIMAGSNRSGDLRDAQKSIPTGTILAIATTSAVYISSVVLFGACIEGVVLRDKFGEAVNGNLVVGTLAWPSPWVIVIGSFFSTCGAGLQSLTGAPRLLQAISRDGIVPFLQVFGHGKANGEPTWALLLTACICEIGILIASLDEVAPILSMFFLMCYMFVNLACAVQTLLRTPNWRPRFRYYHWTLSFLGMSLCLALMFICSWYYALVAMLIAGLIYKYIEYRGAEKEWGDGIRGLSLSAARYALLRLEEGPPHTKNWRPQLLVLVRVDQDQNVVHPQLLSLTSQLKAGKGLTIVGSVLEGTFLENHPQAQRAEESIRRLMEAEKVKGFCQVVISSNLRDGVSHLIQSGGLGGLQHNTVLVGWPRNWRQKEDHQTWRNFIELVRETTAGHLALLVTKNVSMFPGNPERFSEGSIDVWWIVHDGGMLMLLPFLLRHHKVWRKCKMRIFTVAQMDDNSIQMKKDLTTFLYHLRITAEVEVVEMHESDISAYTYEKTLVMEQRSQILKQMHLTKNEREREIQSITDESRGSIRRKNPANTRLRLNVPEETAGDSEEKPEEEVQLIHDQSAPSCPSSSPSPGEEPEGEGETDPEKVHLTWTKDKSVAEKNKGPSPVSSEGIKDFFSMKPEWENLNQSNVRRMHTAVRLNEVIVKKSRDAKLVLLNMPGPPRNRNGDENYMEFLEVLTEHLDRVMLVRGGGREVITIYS
ROMK mod – ROMK potassium channel modulators, primary screen, cell-based, thallium flux, MLSMR library; ATP-sensitive inward rectifier potassium channel 1 (Homo sapiens), P48048; Tet-inducible ROMK, thallium flux fluorescence; actives lie on both sides; B-score at 10 µM; 130,000 tested, 2% active;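 active means signal ratio slope over the read window, or its plate-corrected B-score, at least 3 SD from the plate mean, either direction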;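 further: B-score of the F/F0 ratio slope over 7 to 12 s after thallium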
ROMK retest – ROMK channel modulator hit retest, confirmation, cell-based, thallium flux, duplicate, resupplied hits; shares compounds with ROMK mod; fluorescence ratio; active compounds read low; normalized thallium flux (F/F0 slope) at 10 µM; 3,000 tested, 54% active; AID 1917, 2009;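 active means Flux at 10 µM at least 3 SD below or above vehicle control mean in one or both replicates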
* hit, by the source's call; i = inactive; ? = inconclusive; / = no result given; + = active, no number. In the library only some 4.1% were active in any assay of this set; here they are far more common.

SMILES | Redox H2O2 prof | Dynein cargo inh | Autophagy mod | KCC2 mod | ROMK mod | ROMK retest
COc1ccc(-c2nn(-c3ccccc3)cc2C(=O)O)cc1 | 0 | -0.98 | i | -1.8 | / | /
O=C1c2cccc3c(N4CCCCC4)ccc(c23)C(=O)N1c1ccc(O)cc1 | -1 | 0.32 | + | 1 | -3.1* | 0.051*
CCC(=O)Nc1ccc2c(c1)ncn2C | -1 | -0.84 | i | / | 0.18 | /
CN(C)C(=O)COC(=O)c1ccccc1Nc1ccc(SC(F)F)cc1 | 1 | 0.00042 | i | -0.52 | / | /
Cc1ccc(CNC(=O)CSCc2ccc(F)cc2)cc1 | 0 | -1.1 | i | -2.6 | -1.1 | /
O=C(NC(=S)Nc1ncc(Br)cc1Br)c1cncc(Br)c1 | 0 | 0.51 | i | 3.5 | 1.1 | /
Cc1cc(/C=C(\C#N)c2nc3ccccc3[nH]2)c(C)n1C | 0 | 0.11 | i | -0.19 | 0.49 | /
CC(/C=N/NC(=O)c1cc(-c2cccnc2)nc2c1c(C)nn2-c1ccccc1)=C\c1ccccc1 | 0 | 0.81 | + | 1.2 | / | ?
CC(C)(C)Nc1nc2ccc([N+](=O)[O-])cc2o1 | / | 0.21 | / | -0.036 | / | /
CC1=NN(c2ccccc2)C(=O)C1N=Nc1ccc(C)cc1 (stereo unspecified) | 0 | 2.4 | i | 1 | 0.024 | /
O=C(C[n+]1cccc2ccccc21)c1ccc(NC(=O)c2ccccc2)cc1 | -2 | -0.65 | i | 0.1 | 0.46 | /
CC(C)(C)NCC(O)COc1ccccc1C(=O)CCc1ccccc1 (stereo unspecified) | 0 | 0.58 | i | -0.66 | -3.9* | 0.05*
Cc1cc(O)ccc1C1(c2ccc(O)cc2C)OC(=O)c2ccccc21 | 1 | -1.1 | i | 0.53 | / | /
COCCCn1c(=NC(=O)c2ccncc2)c(C#N)cc2c(=O)n3cccc(C)c3nc21 | -1 | 0.73 | i | -0.013 | / | 0.06*
O=C(c1ccc2c(Cl)c3c(nc2c1)CCCC3)N1CCC(N2CCCCC2)CC1 | 0 | -3.1 | i | -1.3 | -0.72 | /
CC1=CC(C)(C)[N+](C)=CN1c1ccccc1 | 0 | -0.52 | i | / | -0.057 | /
O=C1c2cccc3cccc(c23)C(=O)N1CCCN1CCN(c2ccc(F)cc2)CC1 | 0 | 1.4 | i | -0.84 | -1.7 | /
CCCCCCCCCn1c2c(c(=N)c3c1CCC3)CCCC2 | 0 | 1.8 | i | -0.018 | -3.4* | 0.038*
COc1ncnc2c1NC1=C(S2)C(=NCCC(=O)O)CC(C)(C)C1 | -8 | -1.3 | i | 0.022 | / | 0.05*
N#Cc1c(NC(=O)c2ccc(Cn3cc(Br)cn3)o2)sc2c1CCCCC2 | 2 | -0.74 | i | -0.68 | / | /
CC1CCCCC1NC(=O)COC(=O)CNC(=O)c1cccc(F)c1 (stereo unspecified) | -2 | 1.3 | i | -0.68 | -2.1* | 0.09
COc1cc(/C=C2/C(=O)CNC2=O)ccc1O | -2 | -0.46 | i | -0.12 | -2.9* | 0.061*
O=Nc1c(-c2ccccc2)cc2ccccn12 | 0 | -1.4 | i | / | 0.033 | /
Cc1cc(C)cc(C(=O)NN2CCN(C)CC2)c1 | -1 | 1.3 | i | -0.14 | -0.35 | /
Cc1ccc(S(=O)(=O)NC(=O)NCCc2ccccc2)cc1 | 0 | -1.2 | i | 1.3 | 1.5 | /
SMILES | Redox H2O2 prof | Dynein cargo inh | Autophagy mod | KCC2 mod | ROMK mod | ROMK retest
Cc1nc(SCc2ccc(C(=O)O)cc2)c2c(C)c(C)sc2n1 | / | -0.15 | / | -1.3 | -1.7 | /
Cc1ccc(-n2c(C)c([N+](=O)[O-])c3ccc(O)c(CN(C)C)c32)cc1 | 0 | 0.28 | i | / | -5.3* | 0.049*
O=C(CCSCc1ccc(Cl)cc1)NCc1cccnc1 | -1 | -0.24 | i | -0.89 | -0.59 | /
COc1ccc2oc(=O)c(-c3nc(C)cs3)cc2c1 | 1 | -0.055 | i | -0.13 | -5.1* | 0.072
CCN1CCN(CCNC(=O)c2ccc(/C=C3/Sc4ccccc4N(Cc4ccccc4C)C3=O)cc2)CC1 | 0 | -0.27 | i | 0.35 | -3.6* | 0.078
CC(C)c1nnc(SCC(=O)N2CCc3ccccc32)n1N | -1 | -0.11 | i | 0.31 | -0.42 | /
COc1ccc(S(=O)(=O)N(C)CC(=O)NCCC2=CCCCC2)cc1 | -2 | 0.22 | i | -1.4 | / | 0.069*
CC1(C)Cc2cccc(OCC(=O)Nc3ccccc3N3CCOCC3)c2O1 | 0 | -0.37 | i | / | 1.3 | /
COc1ccc(C(C[N+](=O)[O-])C2(c3ccc(OC)c(OC)c3)C(=O)c3ccccc3C2=O)cc1 (stereo unspecified) | 0 | -3 | i | 0.19 | -5.1* | ?
CC(=O)c1cc(-c2ccccc2)n(CC(=O)N2CCCCC2)c1C | 0 | -0.13 | i | 0.019 | 3* | 0.075
C=C(C)CC(Nc1ccc(OC)cc1)c1ccco1 (stereo unspecified) | 0 | -0.64 | i | -0.22 | -0.61 | /
O=C(CNC(=S)N(Cc1ccccc1Cl)C1CCCC1)NCCN1CCOCC1 | 0 | 0.3 | i | 0.92 | 0.072 | /
COC(=O)c1c(NC(=O)CSc2nc3ccccc3c(=O)n2Cc2ccco2)sc(C)c1C | 0 | -0.71 | i | -0.11 | / | /
COc1ccc(Cc2nnc(SCC(=O)N3CCc4ccccc4C3)o2)cc1 | 0 | -1 | i | -1.1 | / | /
Cc1c(N/N=C(\C#N)C(=O)c2ccc(Cl)cc2)c(=O)n(-c2ccccc2)n1C | 0 | -0.31 | i | 0.29 | -1.1 | /
C=C(C)CN(CC)c1nc(N)c(C#N)c(CC#N)c1C#N | 0 | -0.87 | i | / | -2.6* | 0.055*
O=C(C[n+]1cc2ccccc2c2ccccc21)c1ccccc1 | 0 | -0.4 | i | -0.31 | -3.8* | 0.057*
NC(=O)c1ccc(NC(=O)COC(=O)CC(NC(=O)c2ccccc2Cl)c2ccccc2)cc1 (stereo unspecified) | 0 | 0.0094 | i | 0.015 | 1.1 | /
O=C(O)c1ccc(N2C(=O)c3ccc(C(=O)c4cccc([N+](=O)[O-])c4)cc3C2=O)cc1 | -2 | 0.22 | i | -1.6 | 2.2* | 0.088
O=C(N/N=C/c1cn(-c2cccs2)nc1-c1ccccc1)c1ccccc1Br | 0 | -0.28 | i | 0.26 | / | /
Cc1c(CN2CCC(CO)(Cc3ccccc3)CC2)c2ccccc2n1C | 0 | 0.48 | i | -0.18 | -2.4* | 0.06*

From PubChem
